Data set [1] can be described thus: Cytotoxicity against human BRO cells after 72 hrs by MTT assay. Format: functional, cell-based. The procedure, abridged: (§1)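 Cells were exposed continuously to drug for 72 h, with dilutions made in RPMI 1640 + 10% FBS and final solvent below 0.625%. Relative growth was read by MTT, and IC50 was reported in μM.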
A general note: Formazan colour is commonly taken as a measure of viable cells.

The next data set relates to HT-29. The data set is described as follows: Cytotoxicity against human HT-29 cells after 72 hrs by MTT assay. Format: functional, cell-based. The method in brief: as §1
Data set [2] concerns SK-OV-3. Put plainly: Cytotoxicity against human SKOV3 cells after 72 hrs by MTT assay. The class given is functional, cell-based. The method in brief:
as §1

The test system of a further data set is PC-3. The data set is described as follows: Cytotoxicity against human PC3 cells after 72 hrs by MTT assay. The class given is functional, cell-based. The method in brief:
as §1

Another data set has as its system HL-60. Put plainly: Cytotoxicity against human HL60 cells after 72 hrs by MTT assay. The class given is functional, cell-based. The settings on record: HL-60, 72 h. The procedure, abridged: as §1
The subject of a further data set is P388. The data set is described as follows: Cytotoxicity against mouse P388 cells after 72 hrs by MTT assay. The class given is functional, cell-based. The method in brief: as §1
Another data set concerns MCF7. Put plainly: Cytotoxicity against human MCF7 cells after 72 hrs by MTT assay. Format: functional, cell-based. The procedure, abridged:
as §1

For data set [3], the system named is SK-OV-3. Put plainly: Antitumor activity against human SKOV3 xenografted in mouse assessed as reduction in tumor volume at 40 mg/kg, ip for 5 days. The class given is functional. On the set-up: scale not given: the % may be the effect or the level left. To be noted: route intraperitoneal. The method in brief: (§2)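 Female nu/nu mice, 6-10 weeks old. SKOV-3 cells were harvested at 80% confluence with viability >90% by trypan blue, washed, resuspended in PBS and given i.p. at 0.65 × 10^6 per mouse. Mice were sacrificed at 7 weeks and tumors counted and total volume measured per mouse.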
On the technique in general: Xenograft models place foreign cells or tissue in a host animal.

Data set [4] concerns SK-OV-3. The data set is described as follows: Antitumor activity against human SKOV3 xenografted in mouse assessed as reduction in tumor number at 40 mg/kg, ip for 5 days. Format: functional. On the set-up: scale not given: the % may be the effect or the level left. To be noted: route intraperitoneal. The method in brief: as §2
Another data set relates to Mus musculus. The data set is described as follows: Toxicity in mouse assessed as weight loss at 40 mg/kg, ip. The settings on record: in vivo. Format: organism-based. On the set-up: dose 40 mg/kg, route intraperitoneal.

Data on nine molecules can be found in ChEMBL document CHEMBL1250496, “Novel 6,12-disubstituted chrysene as potent anticancer agent: synthesis, in vitro and in vivo study” (Eur J Med Chem, 2010).

A word on the IC50: it is the concentration that inhibits the measured activity by half.

As to `O=C(CCC(=O)N1CCCCC1)Nc1cc2c3ccccc3c(NC(=O)CCC(=O)N3CCCCC3)cc2c2ccccc12`, the IC50 in data set [1] (Homo sapiens, BRO, 72 h) amounted to 44.3 µM; with HT-29 (Homo sapiens, HT-29, 72 h), 41.1 µM; in the data set with SK-OV-3 [2] (Homo sapiens, SK-OV-3, 72 h) it was 22 µM; with PC-3 (Homo sapiens, PC-3, 72 h) it was 24.4 µM; in the data set with HL-60 it was 25 µM; in the data set with P388 (Mus musculus, P388, 72 h), 37.8 µM. In the data set on MCF7 (Homo sapiens, MCF7, 72 h), the IC50 came to 21 µM.

For the molecule `CN1CCN(CCCCNc2cc3c4ccccc4c(NCCCCN4CCN(C)CC4)cc3c3ccccc23)CC1`, the IC50 in data set [1] (bro) is 3.8 µM; in the data set on HT-29 (Homo sapiens, HT-29, 72 h), 2.1 µM; in the data set with SK-OV-3 [2] (Homo sapiens, SK-OV-3, 72 h), 0.9 µM; with PC-3 (Homo sapiens, PC-3, 72 h), 1.2 µM; in the data set on HL-60 it was 0.9 µM; in the data set on P388 (p388) it was 1.7 µM. Besides, inhibition in the data set with MCF7 (Homo sapiens, MCF7, 72 h) was half-maximal at 1.7 µM (IC50).

`CN1CCN(CCCCNc2cc3c4ccccc4c(NCCCCN4CCN(C)CC4)cc3c3ccccc23)CC1.Cl`: the half-maximal inhibitory concentration (IC50) in data set [1] (bro) is 0.6 µM; in the data set on HT-29 (ht-29) it was 1.6 µM; in the data set on SK-OV-3 [2] (sk-ov-3), 1 µM; with PC-3 (pc-3), 2.1 µM; in the data set on P388 (p388), 0.8 µM; in the data set with MCF7 (mcf7), 1.2 µM. The Activity in the data set with SK-OV-3 [3] is 47%; in the data set on SK-OV-3 [4], 35%; in the data set on Mus musculus it was 5%.

With `CN1CCN(C(=O)CCC(=O)Nc2cc3c4ccccc4ccc3c3ccccc23)CC1`, the IC50 was 41.6 µM in [1] (Homo sapiens, BRO, 72 h); 9.3 µM in the data set with HT-29 (Homo sapiens, HT-29, 72 h); 11.1 µM in the data set on SK-OV-3 [2] (Homo sapiens, SK-OV-3, 72 h); 18.4 µM in the data set on PC-3 (Homo sapiens, PC-3, 72 h); 9.5 µM with HL-60; 6 µM with P388 (Mus musculus, P388, 72 h). In addition, in the data set with MCF7 (Homo sapiens, MCF7, 72 h), the IC50 came to 7.1 µM.

For the molecule `c1ccc2c(c1)c(NCCCCN1CCCCC1)cc1c3ccccc3c(NCCCCN3CCCCC3)cc21`, the IC50 came out at 1.7 µM in [1] (Homo sapiens, BRO, 72 h); 1.2 µM with HT-29 (Homo sapiens, HT-29, 72 h); 1.9 µM in the data set on SK-OV-3 [2] (Homo sapiens, SK-OV-3, 72 h); 0.8 µM in the data set with PC-3 (Homo sapiens, PC-3, 72 h); 0.8 µM with HL-60; 2 µM in the data set on P388 (Mus musculus, P388, 72 h). The molecule further registered an IC50 in the data set on MCF7 (Homo sapiens, MCF7, 72 h) of 1.4 µM.

Take `O=C(CCC(=O)N1CCCCC1)Nc1cc2c3ccccc3ccc2c2ccccc12`: the IC50 was above 100 µM in data set [1] (Homo sapiens, BRO, 72 h); 33.3 µM in the data set on HT-29 (Homo sapiens, HT-29, 72 h); 21 µM with SK-OV-3 [2] (Homo sapiens, SK-OV-3, 72 h); 50.4 µM with PC-3 (Homo sapiens, PC-3, 72 h); 18.8 µM in the data set on HL-60; 24.5 µM in the data set with MCF7 (Homo sapiens, MCF7, 72 h).

On to `CN1CCN(C(=O)CCC(=O)Nc2cc3c4ccccc4c(NC(=O)CCC(=O)N4CCN(C)CC4)cc3c3ccccc23)CC1`, for which the IC50 was found to be 57.3 µM in [1] (Homo sapiens, BRO, 72 h); 66.6 µM with HT-29 (Homo sapiens, HT-29, 72 h); 72.2 µM in the data set on SK-OV-3 [2] (Homo sapiens, SK-OV-3, 72 h); 15.5 µM in the data set on PC-3 (Homo sapiens, PC-3, 72 h); 42.1 µM in the data set with HL-60; 98 µM with P388 (Mus musculus, P388, 72 h). The IC50 in the data set with MCF7 (Homo sapiens, MCF7, 72 h) amounted to 75 µM.

Regarding `CN1CCN(CCCCNc2cc3c4ccccc4ccc3c3ccccc23)CC1`, the IC50 was 13.9 µM in data set [1] (Homo sapiens, BRO, 72 h); 14.3 µM in the data set on HT-29 (Homo sapiens, HT-29, 72 h); 8.4 µM in the data set on SK-OV-3 [2] (Homo sapiens, SK-OV-3, 72 h); 10 µM in the data set with PC-3 (Homo sapiens, PC-3, 72 h); 5.3 µM in the data set with HL-60; 19.5 µM in the data set with P388 (Mus musculus, P388, 72 h). For the same molecule, in the data set on MCF7 (Homo sapiens, MCF7, 72 h), the IC50 amounted to 6.4 µM.

For `c1ccc2c(c1)ccc1c3ccccc3c(NCCCCN3CCCCC3)cc21`, the IC50 in [1] (Homo sapiens, BRO, 72 h) is 3.4 µM; in the data set on HT-29 (Homo sapiens, HT-29, 72 h), 2.4 µM; with SK-OV-3 [2] (Homo sapiens, SK-OV-3, 72 h) it was 4.4 µM; with PC-3 (Homo sapiens, PC-3, 72 h), 3.7 µM; in the data set with HL-60, 1.1 µM; in the data set with P388 (Mus musculus, P388, 72 h), 2.2 µM. In addition, in the data set on MCF7 (Homo sapiens, MCF7, 72 h), the IC50 came to 2.3 µM.
